Values after ≈ are worked out from the molar mass of the structure shown. Active and inactive are the calls of the source. The rule behind the calls is not given here.
Columns and labels:
[1] = Clearance in Wistar-Han rat hepatocytes at 1 uM measured for 2 to 90 mins by LC-MS/MS; assay type: ADME, cell-based, Hepatocyte; conditions: time 2-90 min; for CLhep predicted at 1 µM: Wistar-Han
[2] = tested on: A2780; assay: cells; assay type: functional, cell-based; conditions: Homo sapiens, A2780, 96 h
[3] = Aqueous solubility of the compound at pH 6.5 for 24 hrs by HPLC-MS/MS; assay type: physicochemical
[4] = Apparent permeability of the compound across apical side to basolateral side in human CaCo-2 cells at 2 uM incubated for 2 hrs; assay type: ADME, cell-based
Outline: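 Caco-2 monolayers with TEER of at least 400 Ω·cm². Compound (predissolved in DMSO) added apically or basolaterally at a final 2 μM and incubated 2 h at 37 °C, in triplicate. Both compartments were sampled before and after, MeOH-precipitated and analysed by LC–MS/MS. Papp = (Vr/P0)(1/S)(P2/t).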

[5] = tested on: MOLM-13; assay: cells; assay type: functional, cell-based; conditions: Homo sapiens, MOLM-13, 96 h
[6] = Efflux ratio of apparent permeability across basolateral to apical side over apical to basolateral side in human Caco2 cells at 2 uM incubated for 2 hrs; conditions: Caco-2
[7] = Aqueous solubility of the compound at pH 4 for 24 hrs by HPLC-MS/MS; assay type: physicochemical
[8] = Metabolic stability in Wistar-Han rat hepatocytes at 1 uM measured for 2 to 90 mins by LC-MS/MS; assay type: ADME, cell-based, Hepatocyte; conditions: time 2-90 min
[9] = Volume of distribution at steady state in Wistar-Han rat blood at 0.3 to 0.5 mg/kg, iv measured upto 24 hrs by HPLC with LC-MS/MS; assay type: ADME, organism-based; conditions: dose 0.3-0.5 mg/kg, read-out: Vdss
[10] = target: Cytochrome P450 2D6 (Homo sapiens, UniProt P10635); assay: Inhibition of CYP2D6 in human liver microsomes using dextromethorphan as substrate by LC-MS/MS analysis; assay type: ADME; conditions: read-out: INH
Chain of Cytochrome P450 2D6 (P10635 whole entry): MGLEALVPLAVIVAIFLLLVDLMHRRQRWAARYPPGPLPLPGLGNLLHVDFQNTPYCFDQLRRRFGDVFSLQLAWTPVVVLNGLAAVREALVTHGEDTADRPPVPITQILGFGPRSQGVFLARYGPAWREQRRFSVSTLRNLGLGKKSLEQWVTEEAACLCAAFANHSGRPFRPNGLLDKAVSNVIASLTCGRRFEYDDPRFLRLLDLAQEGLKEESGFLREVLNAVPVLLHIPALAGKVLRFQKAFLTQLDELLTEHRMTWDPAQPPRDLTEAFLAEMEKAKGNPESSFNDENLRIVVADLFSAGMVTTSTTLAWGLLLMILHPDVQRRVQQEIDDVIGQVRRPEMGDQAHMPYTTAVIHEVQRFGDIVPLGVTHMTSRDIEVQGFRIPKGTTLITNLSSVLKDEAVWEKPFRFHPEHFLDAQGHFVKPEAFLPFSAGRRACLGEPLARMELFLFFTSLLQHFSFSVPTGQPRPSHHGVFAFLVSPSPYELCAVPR

[11] = target: Cytochrome P450 2C19 (Homo sapiens, UniProt P33261); assay: Inhibition of CYP2C19 in human liver microsomes using (S)-mephenytoin as substrate by LC-MS/MS analysis; assay type: ADME; conditions: read-out: INH
Chain of Cytochrome P450 2C19 (P33261 whole entry): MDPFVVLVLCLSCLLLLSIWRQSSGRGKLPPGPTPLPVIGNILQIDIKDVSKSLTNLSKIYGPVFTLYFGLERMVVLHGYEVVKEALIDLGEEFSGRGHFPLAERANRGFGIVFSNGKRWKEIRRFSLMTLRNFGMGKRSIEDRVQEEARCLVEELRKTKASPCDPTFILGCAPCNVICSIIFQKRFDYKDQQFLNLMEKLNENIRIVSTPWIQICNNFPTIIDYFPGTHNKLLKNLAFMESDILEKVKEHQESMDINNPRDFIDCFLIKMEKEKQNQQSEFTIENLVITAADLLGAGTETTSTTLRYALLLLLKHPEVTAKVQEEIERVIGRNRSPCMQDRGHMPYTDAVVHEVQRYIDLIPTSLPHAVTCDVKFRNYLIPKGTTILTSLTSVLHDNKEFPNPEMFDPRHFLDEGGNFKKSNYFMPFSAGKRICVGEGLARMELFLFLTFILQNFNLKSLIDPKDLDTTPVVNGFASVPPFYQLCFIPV

[12] = Ratio of drug level in Wistar-Han rat blood to plasma; conditions: blood and plasma
[13] = target: T1, Cytochrome P450 1A2 (Homo sapiens, UniProt P05177); assay: Induction of CYP1A2 in human hepatocytes by LC-MS/MS analysis; assay type: ADME, cell-based, Hepatocyte
T1 sequence (P05177 whole entry): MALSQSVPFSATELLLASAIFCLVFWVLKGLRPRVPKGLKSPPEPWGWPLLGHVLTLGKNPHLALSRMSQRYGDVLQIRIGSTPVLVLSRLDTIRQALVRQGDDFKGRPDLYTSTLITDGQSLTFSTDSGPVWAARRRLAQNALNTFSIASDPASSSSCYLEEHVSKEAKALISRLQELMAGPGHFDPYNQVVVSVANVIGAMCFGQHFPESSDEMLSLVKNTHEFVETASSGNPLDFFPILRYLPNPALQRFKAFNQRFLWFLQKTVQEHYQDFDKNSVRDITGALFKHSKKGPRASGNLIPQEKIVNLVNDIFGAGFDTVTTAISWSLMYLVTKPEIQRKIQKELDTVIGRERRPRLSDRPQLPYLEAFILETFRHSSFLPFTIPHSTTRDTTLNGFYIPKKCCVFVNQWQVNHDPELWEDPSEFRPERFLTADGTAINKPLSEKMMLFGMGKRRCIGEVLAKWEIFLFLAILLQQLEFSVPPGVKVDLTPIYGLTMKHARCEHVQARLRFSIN

[14] = Clearance in Wistar-Han rat Liver microsomes at 1 uM measured for 2 to 90 mins by LC-MS/MS; assay type: ADME, Microsome; conditions: time 2-90 min
[15] = Clearance in Wistar-Han rat blood at 0.3 to 0.5 mg/kg, iv measured upto 24 hrs by HPLC with LC-MS/MS; assay type: ADME, organism-based; conditions: dose 0.3-0.5 mg/kg
[16] = target: T2, Cytochrome P450 2C8 (Homo sapiens, UniProt P10632); assay: Inhibition of CYP2C8 in human liver microsomes using amodiaquine as substrate by LC-MS/MS analysis; assay type: ADME; conditions: read-out: INH
T2 sequence (P10632 whole entry): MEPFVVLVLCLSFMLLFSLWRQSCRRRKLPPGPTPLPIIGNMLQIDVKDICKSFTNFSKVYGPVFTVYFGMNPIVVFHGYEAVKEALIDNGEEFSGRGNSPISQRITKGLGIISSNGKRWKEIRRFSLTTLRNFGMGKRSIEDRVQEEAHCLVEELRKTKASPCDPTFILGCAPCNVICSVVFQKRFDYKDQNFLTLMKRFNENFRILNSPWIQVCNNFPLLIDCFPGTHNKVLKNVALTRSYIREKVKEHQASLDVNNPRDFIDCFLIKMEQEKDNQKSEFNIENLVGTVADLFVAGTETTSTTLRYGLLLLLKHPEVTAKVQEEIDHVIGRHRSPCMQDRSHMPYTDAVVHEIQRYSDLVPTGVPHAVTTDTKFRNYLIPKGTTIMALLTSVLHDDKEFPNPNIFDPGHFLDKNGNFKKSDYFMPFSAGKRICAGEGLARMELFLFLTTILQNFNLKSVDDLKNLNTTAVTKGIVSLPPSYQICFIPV

[17] = target: Cytochrome P450 3A4 (Homo sapiens, UniProt P08684); assay: Inhibition of CYP3A4 in human liver microsomes using midazolam/testosterone as substrate by LC-MS/MS analysis; assay type: ADME; conditions: read-out: INH
Chain of Cytochrome P450 3A4 (P08684 whole entry): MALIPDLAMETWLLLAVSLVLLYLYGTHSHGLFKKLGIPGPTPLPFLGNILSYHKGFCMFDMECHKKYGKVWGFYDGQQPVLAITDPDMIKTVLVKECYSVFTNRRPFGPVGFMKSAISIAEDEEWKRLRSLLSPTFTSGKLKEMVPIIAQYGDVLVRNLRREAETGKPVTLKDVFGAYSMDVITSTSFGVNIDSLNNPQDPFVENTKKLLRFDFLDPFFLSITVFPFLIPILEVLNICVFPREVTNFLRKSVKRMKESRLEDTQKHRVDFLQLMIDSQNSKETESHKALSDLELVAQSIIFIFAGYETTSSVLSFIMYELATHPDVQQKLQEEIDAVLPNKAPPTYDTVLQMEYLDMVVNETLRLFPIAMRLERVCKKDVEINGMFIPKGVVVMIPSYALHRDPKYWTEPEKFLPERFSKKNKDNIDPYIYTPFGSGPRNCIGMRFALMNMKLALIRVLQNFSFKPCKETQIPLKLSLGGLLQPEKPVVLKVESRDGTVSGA

[18] = target: T1, Cytochrome P450 1A2; assay: Inhibition of CYP1A2 in human liver microsomes using phenacetin as substrate by LC-MS/MS analysis; assay type: ADME; conditions: read-out: INH
[19] = target: T3, Cytochrome P450 2B6 (Homo sapiens, UniProt P20813); assay: Inhibition of CYP2B6 in human liver microsomes using bupropion as substrate by LC-MS/MS analysis; assay type: ADME
T3 sequence (P20813 whole entry): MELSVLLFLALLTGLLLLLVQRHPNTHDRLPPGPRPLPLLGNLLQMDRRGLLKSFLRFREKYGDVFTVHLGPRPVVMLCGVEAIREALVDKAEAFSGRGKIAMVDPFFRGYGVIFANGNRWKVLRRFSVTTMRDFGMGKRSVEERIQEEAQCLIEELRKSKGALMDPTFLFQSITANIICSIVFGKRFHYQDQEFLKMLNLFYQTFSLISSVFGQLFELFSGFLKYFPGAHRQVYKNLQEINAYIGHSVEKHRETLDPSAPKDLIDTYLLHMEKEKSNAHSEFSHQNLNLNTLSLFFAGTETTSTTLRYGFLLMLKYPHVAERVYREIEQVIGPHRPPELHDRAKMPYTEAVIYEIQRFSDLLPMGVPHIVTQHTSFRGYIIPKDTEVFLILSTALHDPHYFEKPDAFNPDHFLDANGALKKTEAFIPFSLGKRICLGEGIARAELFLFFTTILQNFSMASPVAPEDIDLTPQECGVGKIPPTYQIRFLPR

[20] = target: Cytochrome P450 2E1 (Homo sapiens, UniProt P05181); assay: Inhibition of CYP2E1 in human liver microsomes using chlorzoxazone as substrate by LC-MS/MS analysis; assay type: ADME
Chain of Cytochrome P450 2E1 (P05181 whole entry): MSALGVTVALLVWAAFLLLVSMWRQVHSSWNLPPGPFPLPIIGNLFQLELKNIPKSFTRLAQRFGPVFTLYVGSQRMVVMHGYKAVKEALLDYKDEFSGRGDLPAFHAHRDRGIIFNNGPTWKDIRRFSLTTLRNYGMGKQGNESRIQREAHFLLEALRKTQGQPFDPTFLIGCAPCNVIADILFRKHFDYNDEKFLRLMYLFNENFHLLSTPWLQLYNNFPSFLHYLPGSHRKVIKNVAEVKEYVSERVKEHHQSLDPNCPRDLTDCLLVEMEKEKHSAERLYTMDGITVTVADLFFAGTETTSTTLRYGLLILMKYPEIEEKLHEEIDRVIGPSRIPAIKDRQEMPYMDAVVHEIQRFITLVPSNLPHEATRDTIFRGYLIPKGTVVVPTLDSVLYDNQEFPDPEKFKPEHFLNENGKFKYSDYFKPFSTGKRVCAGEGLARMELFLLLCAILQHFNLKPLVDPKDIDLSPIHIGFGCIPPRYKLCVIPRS

[21] = target: Cytochrome P450 2C9 (Homo sapiens, UniProt P11712); assay: Inhibition of CYP2C9 in human liver microsomes using diclofenac as substrate by LC-MS/MS analysis; assay type: ADME; conditions: read-out: INH
Chain of Cytochrome P450 2C9 (P11712 whole entry): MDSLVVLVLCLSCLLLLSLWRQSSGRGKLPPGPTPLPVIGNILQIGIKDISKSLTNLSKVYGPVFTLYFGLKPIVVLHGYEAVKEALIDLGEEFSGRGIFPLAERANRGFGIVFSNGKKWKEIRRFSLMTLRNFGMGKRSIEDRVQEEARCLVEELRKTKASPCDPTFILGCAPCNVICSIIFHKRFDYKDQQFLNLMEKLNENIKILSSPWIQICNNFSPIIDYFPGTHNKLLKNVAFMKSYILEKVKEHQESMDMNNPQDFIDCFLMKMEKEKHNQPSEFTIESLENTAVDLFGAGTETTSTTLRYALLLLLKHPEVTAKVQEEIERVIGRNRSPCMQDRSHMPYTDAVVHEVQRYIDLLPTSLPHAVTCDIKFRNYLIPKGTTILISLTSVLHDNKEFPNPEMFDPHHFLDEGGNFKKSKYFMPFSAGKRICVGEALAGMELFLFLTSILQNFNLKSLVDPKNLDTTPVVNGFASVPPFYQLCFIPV

[22] = target: T4, Cytochrome P450 2A6 (Homo sapiens, UniProt P11509); assay: Inhibition of CYP2A6 in human liver microsomes using coumarin as substrate by LC-MS/MS analysis; assay type: ADME
T4 sequence (P11509 whole entry): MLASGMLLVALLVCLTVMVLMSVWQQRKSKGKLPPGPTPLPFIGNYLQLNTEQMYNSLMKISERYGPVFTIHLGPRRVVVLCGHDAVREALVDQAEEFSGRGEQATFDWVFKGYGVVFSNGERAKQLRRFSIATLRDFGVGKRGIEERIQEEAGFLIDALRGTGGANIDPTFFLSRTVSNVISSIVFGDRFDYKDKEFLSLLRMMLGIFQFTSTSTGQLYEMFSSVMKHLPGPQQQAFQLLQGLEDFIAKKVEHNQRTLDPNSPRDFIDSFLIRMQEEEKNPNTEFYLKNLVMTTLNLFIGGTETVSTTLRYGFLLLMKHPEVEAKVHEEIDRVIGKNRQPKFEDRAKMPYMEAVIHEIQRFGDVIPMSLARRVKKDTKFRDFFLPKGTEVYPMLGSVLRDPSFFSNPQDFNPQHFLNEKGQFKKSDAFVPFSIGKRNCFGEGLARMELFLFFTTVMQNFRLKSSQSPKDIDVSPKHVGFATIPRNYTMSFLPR

[23] = tested on: MV4-11; assay: Antitumor activity against human MV4-11 cells xenografted in rat assessed as inhibition of tumor growth at 12 mg/kg, po administered for 15 days measured after without treatment for additional 30 days; assay type: functional, organism-based; conditions: time 15.0 day
Outline: (§1)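 Rat MV4-11 xenograft, oral dosing at 12 mg/kg daily for 15 days. Tumor growth was monitored during treatment and for a further 30 days without treatment.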

[24] = tested on: MV4-11; assay: Antitumor activity against human MV4-11 cells xenografted in rat assessed as inhibition of tumor growth at 12 mg/kg, po administered for 15 days; assay type: functional, organism-based; conditions: time 15.0 day; outline: as §1
[25] = tested on: MOLM-13; assay: Antitumor activity against human MOLM-13 cells xenografted in AML mouse model assessed as tumor volume by measuring T/C ratio at 65 mg/kg, iv administered once in 5 days; assay type: functional; conditions: time 5 day
Outline: (§2)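 Nude mouse MOLM-13 AML xenograft. Compound dosed iv on the stated schedule, starting 5 days after tumor cell inoculation. Tumor volumes were followed. T/C ratio was taken from mean tumor volumes at the time point when the vehicle group was sacrificed, with significance tested against vehicle controls.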

[26] = tested on: MOLM-13; assay: Antitumor activity against human MOLM-13 cells xenografted in AML mouse model assessed as tumor volume by measuring T/C ratio at 35 mg/kg, iv administered once in 3 days; assay type: functional; conditions: time 3 day; outline: as §2
[27] = tested on: MOLM-13; assay: Antitumor activity against human MOLM-13 cells xenografted in AML mouse model assessed as tumor volume by measuring T/C ratio at 15 mg/kg, iv qd; assay type: functional; outline: as §2
[28] = Half life in Wistar-Han rat blood at 0.3 to 0.5 mg/kg, iv measured upto 24 hrs by HPLC with LC-MS/MS; assay type: ADME, organism-based; conditions: dose 0.3-0.5 mg/kg

COc1cc(F)ccc1-c1nc(Nc2cc(F)cc(CS(=O)(CCCO)=NC#N)c2)ncc1F (configuration not stated)
CLhep predicted at 1 µM [1]: 58.3 mL/min/kg
IC50 [2]: 262 nM
solubility at 24 h [3]: 0.5 µg/mL (≈ 1.02 µM)

COc1cc(F)ccc1-c1cc(Nc2cc(CS(C)(=N)=O)ccn2)ncn1 (configuration not stated)
Papp A→B at 2 h, 2 µM [4]: 2.6 ×10⁻⁶ cm/s
IC50 [5]: 80 nM
efflux ratio at 2 h, 2 µM [6]: 9.3
IC50 [2]: 126 nM
solubility at 24 h [7]: 43 µg/mL (≈ 111 µM)
solubility at 24 h [3]: 2 µg/mL (≈ 5.16 µM)

COc1cc(F)ccc1-c1nc(Nc2cc(F)cc(CN)c2)ncc1F
CLhep predicted at 1 µM [1]: 50 mL/min/kg
Stability [8]: Unstable
IC50 [2]: 692 nM
solubility at 24 h [3]: 17 µg/mL (≈ 47.2 µM)

COc1cc(F)ccc1-c1ncnc(Nc2cccc(CS(C)(=N)=O)c2)n1 (configuration not stated)
Vd [9]: 1 L/kg
IC50 [10]: > 20000 nM
IC50 [11]: > 20000 nM
blood plasma ratio [12]: 1.1
Activity [13]: Not Active
CLH [14]: 2.5 mL/min/kg
Papp A→B at 2 h, 2 µM [4]: 3.5 ×10⁻⁶ cm/s
clearance [15]: 18.3 mL/min/kg
IC50 [16]: > 20000 nM
IC50 [5]: 310 nM
IC50 [17]: > 20000 nM
IC50 [18]: > 20000 nM
CLhep predicted at 1 µM [1]: 2.83 mL/min/kg
INH [19]: > 20 µM
efflux ratio at 2 h, 2 µM [6]: 6.1
INH [20]: > 20 µM
IC50 [21]: > 20000 nM
INH [22]: > 20 µM
IC50 [2]: 380 nM
solubility at 24 h [7]: 309 µg/mL (≈ 798 µM)
solubility at 24 h [3]: 479 µg/mL (≈ 1240 µM)
Activity [23]: inactive
Activity [24]: Active

COc1cc(F)ccc1-c1nc(Nc2cc(F)cc(CS(C)(=N)=O)c2)ncc1F (stereo in doubt)
Vd [9]: 1.6 L/kg
CLH [14]: 26.7 mL/min/kg
T/C [25]: 0.34
T/C [26]: 0.26
Papp A→B at 2 h, 2 µM [4]: 16.8 ×10⁻⁶ cm/s
clearance [15]: 21.7 mL/min/kg
T/C [27]: 0.26
CLH ([1]; 1 µM): 31.7 mL/min/kg
half-life [28]: 60 min
solubility at 24 h [7]: 30 µg/mL (≈ 71 µM)

COc1cc(F)ccc1-c1nc(Nc2cc(F)c(F)c(CS(C)(=O)=NC#N)c2)ncc1F (configuration not stated)
CLhep predicted at 1 µM [1]: 55 mL/min/kg
Stability [8]: Unstable
IC50 [2]: 37 nM
solubility at 24 h [3]: 0.2 µg/mL (≈ 0.43 µM)

COc1cc(F)ccc1-c1nc(Nc2cc(F)cc(CS(C)(=N)=N)c2)ncc1F
Vd [9]: 2.2 L/kg
Papp A→B at 2 h, 2 µM [4]: 5 ×10⁻⁶ cm/s
clearance [15]: 55 mL/min/kg
CLhep predicted at 1 µM [1]: 35 mL/min/kg
half-life [28]: 36 min
IC50 [2]: 184 nM
solubility at 24 h [3]: 155 µg/mL (≈ 368 µM)
